Results published in paper PMC7379967 (The Febs Journal, 2018).

Biological target: human neutrophil proMMP‐9 (Homo sapiens, UniProt P14780)
Assay type: biochemical
Details: zymography
In short: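 Neutrophil proMMP-9 was incubated with recombinant human MMP-3 catalytic domain (enzyme/substrate 1/20), either alone or with galectin-3 (proMMP-9/galectin-3 1/10). Samples were taken at 0, 0.16, 0.5, 1, 2 and 3 h. Galectins were expressed in E. coli BL21-AI and affinity-purified on α-lactose agarose. Conversion to active MMP-9 was read by gelatin zymography, with recombinant proMMP-9 standard loaded as a reference.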

Sequence of human neutrophil proMMP‐9 (P14780 20-707 limits assumed): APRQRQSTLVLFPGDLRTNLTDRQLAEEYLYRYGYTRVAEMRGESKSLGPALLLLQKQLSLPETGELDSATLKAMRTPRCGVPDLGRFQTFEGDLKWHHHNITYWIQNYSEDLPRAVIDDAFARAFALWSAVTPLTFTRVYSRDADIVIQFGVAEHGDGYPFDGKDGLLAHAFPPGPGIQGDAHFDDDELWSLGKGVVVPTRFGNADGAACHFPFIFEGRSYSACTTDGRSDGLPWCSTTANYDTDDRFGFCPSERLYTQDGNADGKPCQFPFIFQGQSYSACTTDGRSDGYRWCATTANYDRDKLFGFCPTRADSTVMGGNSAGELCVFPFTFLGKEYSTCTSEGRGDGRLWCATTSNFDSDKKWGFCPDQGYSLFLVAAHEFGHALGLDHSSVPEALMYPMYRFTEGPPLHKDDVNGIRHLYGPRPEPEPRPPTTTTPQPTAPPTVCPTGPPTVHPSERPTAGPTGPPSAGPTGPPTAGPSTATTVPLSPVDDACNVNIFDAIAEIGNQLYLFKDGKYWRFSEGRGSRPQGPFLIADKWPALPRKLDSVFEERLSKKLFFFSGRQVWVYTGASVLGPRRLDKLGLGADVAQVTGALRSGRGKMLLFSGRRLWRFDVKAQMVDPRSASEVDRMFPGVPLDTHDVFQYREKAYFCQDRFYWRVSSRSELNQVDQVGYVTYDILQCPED

effect on stepwise activation of neutrophil proMMP‐9 by MMP‐3 (cdMMP‐3 1/20, proMMP‐9/galectin‐3 1/10, 0-3 h, Fig. 9A): reduced | effect on activation of neutrophil proMMP‐9 by MMP‐3, overnight incubation (overnight, proMMP‐9/galectin‐3 1/10, Fig. 9B): prevented activation by MMP‐3
Substance: galectin‐3: human galectin‐3 (Met1‐Ile250) fused to C‐terminal tag SG(H)6SC, expressed in E. coli
